Screening data as filed in PubChem.
TRPC4 inh: inhibitors of mouse TRPC4 channel, primary screen, Fluo4 calcium, HEK293 TRPC4beta/mu-opioid cells; 300,000 tested, 0.39% active; Short transient receptor potential channel 4 (Mus musculus), Q9QUQ5; AID 2247, 2010; B-score at 10 µM; DAMGO-evoked Fluo4 calcium flux; stronger effect = lower value;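 active = B-score over 3 SD under the library average, no early fluorescence shift, positive overall ratio signal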
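Test system – stable TRPC4beta/mu-opioid receptor HEK293 cells · Probe or stimulus – DAMGO, a submaximal dose followed by a maximal one · Dosing – one concentration per compound · Signal – Fluo4 calcium fluorescence by kinetic imaging, 5 s 1 Hz baseline · Evaluation – per-well B score of integrated baseline-normalized Fluo4 ratio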
TRPC4 potent: positive allosteric modulators of TRPC4, primary screen, cell-based, mouse TRPC4beta, HEK293 mu-opioid, Fluo-4 calcium; DAMGO EC20, Fluo-4 Ca2+ flux; stronger effect = higher value; B-score at 10 µM; 310,000 tested, 0.42% active;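 active = B-score of calcium response area above 5 SD of library B-scores, with initial fluorescence ratio within 5 SD of library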;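 also: B-score of integrated fluorescence ratio over time as area under calcium response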
TRPC6 act: mouse TRPC6 channel activators, primary screen, cell-based, HEK293, membrane potential dye; Short transient receptor potential channel 6 (Mus musculus), Q61143; HEK293-TRPC6 membrane potential dye fluorescence; stronger effect = higher value; B-score at 10 µM; 310,000 tested, 0.13% active; AID 2550, 2010;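 active = B-score of the integrated fluorescence ratio above library mean plus 3 SD, and starting fluorescence ratio within library mean plus 5 SD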;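 also: higher score means more depolarization so channel activation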
TRPC6 inhibitor: mouse TRPC6 channel inhibitors, primary screen, cell-based, HEK293, membrane potential dye; Short transient receptor potential channel 6 (Mus musculus), Q61143; ACh-evoked depolarization; stronger effect = lower value; B-score at 10 µM; 310,000 tested, 1.1% active;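 active = B-score under library mean minus 3 SD, initial fluorescence not abnormally high, positive integrated signal ratio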;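 also: B-score derived from integrated fluorescence ratio over the kinetic read; more negative B-score means stronger inhibition of depolarization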
TRPC4 agonist: activators of mouse TRPC4 channel, primary screen, Fluo4 calcium, HEK293 TRPC4beta/mu-opioid cells. 310,000 tested, 0.49% active. Short transient receptor potential channel 4 (Mus musculus), Q9QUQ5. B-score at 10 µM. AID 2237, 2010. Fluo4 calcium fluorescence; stronger effect = higher value;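 active = B-score above 5 SD of library B-scores, and initial fluorescence ratio not above library mean plus 5 SD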;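 also: positive B-score marks a calcium rise read as TRPC4 activation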
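System: HEK293 cells stably co-expressing mouse TRPC4beta and mu-opioid receptor; Schedule: Fluo4 dye loading 45 min at room temperature, 110 s recording; Detection: Fluo4 fluorescence, kinetic; Evaluation: B-scored integrated calcium fluorescence ratio; Controls: buffer (low) and maximal DAMGO (high).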
Numbers without * were called inactive; i = inactive; ! = not confirmed by another sample. This is a sample that favours compounds with a hit; in the whole collection about 2.3% have one here.

SMILES	TRPC4 inh	TRPC4 potent	TRPC6 act	TRPC6 inhibitor	TRPC4 agonist
CCCc1[nH]nc2c1C(CCc1ccccc1)C(C#N)=C(N)O2 (centres undefined)	i	13*	i	i	i
Cc1ccc(O)c(C(=O)c2cc(C#N)c(=O)n(-c3c(C)n(C)n(-c4ccccc4)c3=O)c2)c1	i	i	i	i	i
COc1ccc(C=O)cc1CN1CCCN(Cc2ccccc2F)S1(=O)=O	i	i	i	i	i
Cc1ccc(C(=O)N/N=C/c2ccoc2)cc1C	i	i	i	i	i
Cc1ccc(CNS(=O)(=O)c2ccc(CN3C(=O)c4cccnc4C3=O)s2)o1	i	i	i	i	i
O=C(Nc1nnc(-c2ccc(F)cc2)o1)c1cccc([N+](=O)[O-])c1	-6*	i	i	i	126*
CSc1nc(C(=O)N2CCc3c([nH]c4ccccc34)C2c2ccccn2)cs1 (centres undefined)	i	i	i	i	i
COc1ccc(C2NC(C(=O)O)Cc3c2[nH]c2ccccc32)cc1CN1CCN(c2ccc(F)cc2)CC1 (centres undefined)	-6*	i	i	i	i
Cc1nn(C)cc1/C=N/NC(=O)C(C)(C)Oc1ccc(Cl)cc1	i	11*	i	i	i
CCOC(=O)c1c(S(=O)(=O)NCC2CCN(Cc3cccc(F)c3)CC2)c(C)n(C)c1C	i	i	i	i	i
Cc1cc(OCCCN2CCCC2)ccc1Cl	i	12*	i	i	i
CN(C)c1nc(N)c([N+](=O)[O-])c(N2CCCCCC2)n1	i	i	i	i	i
N#Cc1ccccc1OCC(=O)OCCCOC(=O)COc1ccccc1C#N	i	i	i	i	i
CCc1ccccc1Nc1nc2ccccc2[nH]1	-5*	i	i	i	i
CN1CCN(c2ccc(C(F)(F)F)cc2NC(=O)Nc2ccccc2)CC1	i	17*	i	i	105*
Cc1ccc(C)c(-n2cc(CNC(C)Cn3cncn3)c(-c3ccccc3)n2)c1 (centres undefined)	i	i	i	i	66*
O=C(C1CCN(CC2CC=CCC2)CC1)N(CCc1ccccc1)Cc1ccccc1 (centres undefined)	-5*	i	i	i	i
O=C(Nc1ccc(N2CCOCC2)cc1)c1ccc(Cl)nc1	i	i	i	i	i
Cc1c(N(C)S(=O)(=O)c2cc(C(=O)NCC3CCCO3)ccc2Cl)c(=O)n(-c2ccccc2)n1C (centres undefined)	-7*	i	i	i	i
O=C([O-])c1cc(-c2ccccc2)cc(-c2ccccc2)[n+]1Cc1ccccc1	i	i	i	-5.4*	i
Cc1c(N2C(=O)CSC2c2ccc(F)cc2)c(=O)n(-c2ccccc2)n1C (centres undefined)	i	i	i	i	i
O=C(Nc1cccc(Cl)c1)NC1CCN(C2CCCCC2)C1 (centres undefined)	i	i	i	i	46*
COc1ccc(SC[C@H](Cc2ccccc2)N2CCN(C)CCC2=O)cc1	-8*	i	i	i	i
COc1ccc(N/C(C)=C2/C(=O)C(=O)N(CCO)C2c2ccc(Br)cc2)cc1 (centres undefined)	i	43*	i	i	123*
O=C(NCCS(=O)(=O)N1CCN(c2cccc(Cl)c2)CC1)c1cc(=O)c2ccccc2o1	i	i	i	i	i
Cc1ccc(C(=O)NC(=S)Nc2ccc(NC(=O)c3cccs3)cc2)cc1[N+](=O)[O-]	i	i	i	i	i
CCOc1ccc(CN(C)CC(=O)NNC(=O)c2ccc(Cl)cc2)cc1OC	i	17*	i	i	i
